“Also recorded” adds a separate entry of the source. Read-outs that look alike come from different tables or passages of the source.
Columns and labels:
[1] = test system: Mice (strain not specified); conditions: Gavage, M, 3/group; ref Ortiz‐Andrade et al. (2008); cited from earlier work
human faecal slurries = conditions: 50 μmol incubated, ref Pereira‐Caro et al. (2015), cited from earlier work
[2] = test system: human peripheral blood lymphocytes; assay: In vitro micronucleus assay with FISH analysis
CYP2C19 = conditions: ref Lu et al. (2011); cited from earlier work
[3] = test system: quinine metabolism in human liver microsomes; conditions: substrate quinine; ref Fasinu et al. (2013), Ho et al. (2001); cited from earlier work
[4] = test system: Bifidobacterium longum R0175; conditions: 25 μg/mL, cultures of B. longum; ref Pereira‐Caro et al. (2016); cited from earlier work
Wistar rats [5] = conditions: ref Selvam and Kaliyaperumal (2015), cited from earlier work
Sprague Dawley rats [6] = assay: Dose range-finding study for the EOGRT study, dietary; type: in vivo, rat
Sprague Dawley rats [7] = assay: Extended one-generation reproductive toxicity; type: in vivo, rat
[8] = cited from earlier work
[9] = test system: Intestinal bacteria isolated from human faeces; conditions: 5 mg flavonoids in 50 mL broth, 2 days, anaerobic; ref Kim et al. (1998); cited from earlier work
[10] = ref Ma et al. (2006), cited from earlier work
simvastatin metabolism = conditions: rat and human hepatocytes and microsomes; ref Ubeaud et al. (1999); cited from earlier work
Wistar rats [11] = assay: 28-day dose range-finding oral toxicity study in Wistar rats; type: in vivo, rat
In short: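 Test compound given by gavage at 1000 to 5000 mg/kg bw per day; haematology, clinical chemistry and organ weights, including uterus weight, were recorded.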

[12] = human volunteers; ref Documentation provided to EFSA No. 4; cited from earlier work
[13] = F1 C1A females, high‐dose group

SMILES: O=C1CC(c2ccc(O)cc2)Oc2cc(O)cc(O)c21 (stereo not shown) [naringenin, 4H‐1‐Benzopyran‐4‐one, 2,3‐dihydro‐5,7‐dihydroxy‐2‐(4‐hydroxyphenyl)‐]
- LD50 [1]: > 5000 mg/kg bw
- naringenin remaining (human faecal slurries; after 4 h of incubation): 26 to 36 µmol
- naringenin remaining (human faecal slurries; after 6 h of incubation): 13 to 28 µmol
- naringenin remaining (human faecal slurries; after 24 h of incubation): 3 to 8 µmol
- MN centromere-negative (FISH analysis) ([2]; 4‐h treatment with or without S9‐mix, naringenin 75, 200 and 250 μg/mL): > 64%
- Result ([2]; 125, 150, 200 μg/mL (4 h + 24 h, +S9)): Positive FISH analysis indicates that naringenin induced micronuclei by a clastogenic mechanism
- Result ([2]; 125, 150, 200, 250 μg/mL (4 h + 24 h, –S9)): Positive FISH analysis indicates that naringenin induced micronuclei by a clastogenic mechanism
- MNBN frequency ([2]; 24 h + 24 h treatment): no statistically significant increase
- IC50 (CYP2C19): < 5 µM
- IC50 [3]: 139 to 188 µM
- Recovery [4]: 88%
- LD50 (Wistar rats [5]; Gavage, M, 10/group, arithmetic method): 340 mg/kg bw
- LD50 (Wistar rats [5]; rats, considered not reliable by the Panel): about 330 mg/kg bw
- mean pre-coital interval (Sprague Dawley rats [6]; 20,000 mg/kg feed (G3)): 7.6 days
- clinical signs, mortality, morbidity (Sprague Dawley rats [6]; all dose groups): No clinical signs of toxicity, no mortality or morbidity
- dose up to which no toxicity was produced (Sprague Dawley rats [6]; females): ≤ 2724 mg/kg bw per day
- dose up to which no toxicity was produced (Sprague Dawley rats [6]; males): ≤ 2205 mg/kg bw per day
- dietary concentration up to which no toxicity was produced (Sprague Dawley rats [6]; males 29 days, females 51–62 days): up to 25,000 mg/kg feed
- Absolute organ weight (Sprague Dawley rats [7]; F1 C1A females): ↑ G3, G4 thymus; also recorded: ↑ G4 spleen and iliac lymph nodes
- Thyroid hormone levels: T4 (Sprague Dawley rats [7]; F1 C1A females): T4: –
- increase in mean platelet count (Sprague Dawley rats [7]; [13]): 25%
- mean platelet count (Sprague Dawley rats [7]; [13]): 1138.20 × 10^3 cells/μL
- Absolute organ weight (Sprague Dawley rats [7]; F1 C1A males): ↓ G2 and G3 testes and iliac lymph nodes; also recorded: ↓ G4 iliac lymph nodes
- Lymphocyte typing (spleen): T helper cells (CD4+) (Sprague Dawley rats [7]; F1 C1A males): T helper cells (CD4+): ↑ G2, G3 and G4, no dose‐related trend
- Thyroid hormone levels: T4 (Sprague Dawley rats [7]; F1 C1A males): T4: –
- Thyroid hormone levels: TSH (Sprague Dawley rats [7]; F1 C1A males): TSH: –
- Absolute organ weight (Sprague Dawley rats [7]; F1 C1B females): ↑ G4 thymus; also recorded: ↑ G3 uterus with cervix
- Absolute organ weight (Sprague Dawley rats [7]; F1 C1B males): ↑ G3 thymus
- Absolute organ weight (Sprague Dawley rats [7]; F1 pups (surplus) females, PND 21): PND 21: ↓ G2 spleen; ↑ G3 spleen; ↓ G2 brain
- Absolute organ weight (Sprague Dawley rats [7]; F1 pups (surplus) males, PND 21): PND 21: ↑ G3 spleen
- reduction of anogenital distance (AGD) (Sprague Dawley rats [7]; F1 pups, PND4, highest dose females): 4%
- decreased normal sperm (Sprague Dawley rats [7]; F1‐C1A cohort): ~ 1%
- increased sperm with abnormalities (Sprague Dawley rats [7]; F1‐C1A cohort): 50%
- increase of thymus gland weight (Sprague Dawley rats [7]; F1‐C1A females, highest dose group): 24%
- reduction of daily sperm production (Sprague Dawley rats [7]; F1‐C1A males, high dose): 2%
- reduction of daily sperm production (Sprague Dawley rats [7]; F1‐C1A males, low dose): 7%
- decrease of absolute iliac lymph node weight (Sprague Dawley rats [7]; F1‐C1A males, mid dose): 30%
- mean pre-coital interval (Sprague Dawley rats [7]; F1‐CB cohort, G3): 7.6 days
- change in mean pup weight (Sprague Dawley rats [7]; F2, PND 1, males, group G4‐C1B): −4%
- change in mean pup weight (Sprague Dawley rats [7]; F2, PND 4, females, group G4‐C1B): −8%
- change in mean pup weight (Sprague Dawley rats [7]; F2, PND 14, females, group G3‐C1B): −5%
- change in mean pup weight (Sprague Dawley rats [7]; F2, PND 14, females, group G4‐C1B): −5%
- oestrous cycle length, increase following exposure (Sprague Dawley rats [7]; P females, significant in lowest and highest exposed groups): up to 6%
- mean pre-coital interval (Sprague Dawley rats [7]; P generation, G4): 8 days
- decrease in mean urinary pH value (Sprague Dawley rats [7]; P males, high‐dose group): 12%
- increase in mean urinary specific gravity (Sprague Dawley rats [7]; P males, high‐dose group): 1%
- margin of exposure (MoE) (Sprague Dawley rats [7]; adults, chronic APET as flavouring substance, NOAEL 1320 mg/kg bw per day): 1590
- margin of exposure (MoE) (Sprague Dawley rats [7]; adults, chronic combined exposure incl. other food sources): 1390
- fertility indices (pregnancy, parturition and gestation) (Sprague Dawley rats [7]; all tested dose groups, P and F1‐C1B generations): 100%
- margin of exposure (MoE) (Sprague Dawley rats [7]; children, acute combined exposure): 48
- margin of exposure (MoE) (Sprague Dawley rats [7]; children, chronic APET as flavouring substance, NOAEL 1320 mg/kg bw per day): 630
- margin of exposure (MoE) (Sprague Dawley rats [7]; children, chronic combined exposure incl. other food sources): 550
- post-implantation loss (Sprague Dawley rats [7]; high‐dose P females): 12.6%
- NOAEL (dietary concentration) (Sprague Dawley rats [7]; mid‐dose): 20,000 mg/kg feed
- NOAEL (Sprague Dawley rats [7]; mid‐dose, P males, pre‐cohabitation period): 1320 mg/kg bw per day
- increase of solubility in water upon change of pH ([8]; 25°C, pH from 6.5 to 8.5, ref Lucas‐Abellán et al. (2019)): ~ 20 fold
- increase of solubility in water upon increase of temperature ([8]; from 25 to 35°C, ref Zhang et al. (2013), Lucas‐Abellán et al. (2019)): 2 factor
- Results: bacterial metabolism [9]: transformed to phenolic acids
- C max for total naringenin ([10]; 30 mg/kg bw): 16.9 ng/mL
- C max of unconjugated naringenin ([10]; 30 mg/kg bw): 2.9 ng/mL
- time to C max for total naringenin (including the conjugates) ([10]; 30 mg/kg bw): 0.5 h
- C max for total naringenin ([10]; 90 mg/kg bw): 28 ng/mL
- C max of unconjugated naringenin ([10]; 90 mg/kg bw): 3.7 ng/mL
- plasma half-life of total naringenin ([10]; 90 mg/kg bw): 7.6 h
- time to C max for total naringenin (including the conjugates) ([10]; 90 mg/kg bw): 2 h
- C max for total naringenin ([10]; 270 mg/kg bw): 43.8 ng/mL
- C max of unconjugated naringenin ([10]; 270 mg/kg bw): 4.4 ng/mL
- plasma half-life of total naringenin ([10]; 270 mg/kg bw): 10.5 h
- time to C max for total naringenin (including the conjugates) ([10]; 270 mg/kg bw): 2 h
- time to C max of unconjugated naringenin ([10]; 30, 90 or 270 mg/kg bw oral gavage): ≤ 15 min
- naringenin excreted in bile ([10]; bile duct-cannulated rats): 12%
- naringenin excreted in urine [10]: 6.25%
- Ki (simvastatin metabolism): 5 to 30 µM
- uterus weight (Wistar rats [11]; gavage 28 days): no effects on uterus weight
- Mortality (Wistar rats [11]; gavage, doses from 1000 to 5000 mg/kg bw per day): Mortality was observed at the highest dose tested
- glucuronic acid and sulfate conjugates as share of the dose [12]: ~ 20 % of the dose

Source: PMC11094580 (EFSA Journal, 2024)
